Bioassay records: PubChem, The Scripps Research Institute Molecular Screening Center
Only some compounds are listed: those with a hit (about 3.3% of all), similar ones and a draw of the others.
HEK293 NFkB inh = inhibitors of PMA/ionomycin-induced NF-kB reporter, primary screen, antigen receptor NF-kB inhibitor project, cell-based, HEK-293 luciferase reporter, luminescence; 62,000 tested, 0.21% active; HEK-293 NF-kB luciferase reporter; inhibition, % at 3 µM;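 active means inhibition above the mean of all tested compounds plus 3 SD, cut at about 40% in these data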;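 further: 0% = stimulated DMSO wells and 100% = 10 µM reference inhibitor 5653914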
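System – HEK-293 cells with stable firefly luciferase reporter driven by four HIV NF-kB elements · Doses – one dose, 3 µM · Schedule – 1 h compound pre-incubation, 16 h PMA/ionomycin at 37 °C · Technique – luminescence from luciferase substrate reagent · Measure – percent inhibition normalized per plate to DMSO and reference-inhibitor controls · Replicates – tested once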
5HT1E antag = 5-HT1E receptor antagonists, primary screen, cell-based, HTS; 5-hydroxytryptamine receptor 1E (Homo sapiens), P28566; AID 571, 2007; inhibition, % at 6 µM; 65,000 tested, 0.99% active; CHO 5-HT1E Ga15 NFAT-bla reporter, FRET, antagonist;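 active means inhibition above a set limit, the mean inhibition across every tested compound plus 3 SD, cut at about 29% in these data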;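 further: signal is the 460 over 535 nm emission ratio of beta-lactamase substrate; 0% = agonist plus DMSO wells and 100% = wells without agonist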
Target sequence (P28566 whole entry, looked up): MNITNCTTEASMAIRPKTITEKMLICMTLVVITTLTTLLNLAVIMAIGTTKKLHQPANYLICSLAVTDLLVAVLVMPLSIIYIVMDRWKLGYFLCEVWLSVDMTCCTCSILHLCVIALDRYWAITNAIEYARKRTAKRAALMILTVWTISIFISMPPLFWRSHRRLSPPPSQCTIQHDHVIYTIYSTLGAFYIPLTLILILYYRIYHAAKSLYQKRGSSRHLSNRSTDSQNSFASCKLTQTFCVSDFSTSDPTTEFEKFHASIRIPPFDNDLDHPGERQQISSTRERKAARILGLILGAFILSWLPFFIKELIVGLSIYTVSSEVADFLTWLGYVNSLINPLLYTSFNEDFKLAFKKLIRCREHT
5HT1E ag = 5-HT1E receptor agonists, primary screen, cell-based, HTS; 5-hydroxytryptamine receptor 1E (Homo sapiens), P28566; CHO 5-HT1E Ga15 NFAT-bla reporter, FRET; 0% DMSO wells, 100% control agonist wells; activation, % at 6 µM; 65,000 tested, 0.69% active; AID 574, 2007;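 active means activation above a set limit, the screen-wide mean activation plus 3 SD, cut at about 8.5% in these data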;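 further: 100% = positive control agonist at 1 µM giving full maximal response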
HTR1A agonist = human 5-HT1a receptor agonists, primary screen, cell-based, CHO, Ga15 NFAT-bla reporter; 5-hydroxytryptamine receptor 1A (Homo sapiens), P08908; CHO 5-HT1a Ga15 NFAT-bla reporter, FRET ratio; 0% basal, 100% maximal reference agonist; activation, % at 10 µM; 65,000 tested, 0.56% active;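 active means activation above the screen-wide mean activation plus 3 SD, cut at about 19% in these data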;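 further: 0% = DMSO wells and 100% = 5-CT at EC100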
5HT1a antag = human 5-HT1a receptor antagonists, primary screen, cell-based, CHO, Ga15 NFAT-bla reporter; AID 612, 2007; inhibition, % at 10 µM; CHO 5-HT1a Ga15 NFAT-bla reporter, antagonist mode; 62,000 tested, 0.68% active; 5-hydroxytryptamine receptor 1A (Homo sapiens), P08908;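 active means inhibition above the mean of all tested compounds plus 3 SD, cut at about 43% in these data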;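 further: receptor stimulated by 5-CT agonist at 100 nM near EC80; beta-lactamase reporter measured by ratiometric fluorescence of a cleavable substrate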
Jurkat tox 60K = cytotoxicity toward Jurkat T cells, primary screen, cytotoxicity control, cell-based, Jurkat E6.1, 60K MLSMR library. Jurkat E6.1 viability, ATP luminescence, 48 h. 56,000 tested, 1.2% active. inhibition, % at 4 µM;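 active means inhibition above the mean inhibition of all tested compounds plus 3 SD, cut at about 28% in these data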
Starred values were filed as active, the others as inactive.

Screening Cn1c(C(=O)NCc2cccs2)cc2oc3ccccc3c21 returned HEK293 NFkB inh 19, 5HT1E antag 4, 5HT1E ag -1, HTR1A agonist -2, 5HT1a antag 11 and Jurkat tox 60K 29*.
For CCOC(=O)Cc1c(C)c2ccc(N(CC)CC)cc2oc1=O the results were HEK293 NFkB inh 1, 5HT1E antag -2, 5HT1E ag 7, HTR1A agonist 25*, 5HT1a antag -27 and Jurkat tox 60K -8.
Screening COCCCNC(=O)c1ccc(CS(=O)(=O)c2ccc(Br)cc2)o1 returned HEK293 NFkB inh 15, 5HT1E antag 11, 5HT1E ag 0, HTR1A agonist 0, 5HT1a antag 9 and Jurkat tox 60K 4.
Screening COc1ccc(-n2c(Cn3c(=O)sc4ccccc43)nnc2SCC(=O)N2CCCC2)cc1 returned HEK293 NFkB inh 24, 5HT1E antag 1, 5HT1E ag 0, HTR1A agonist -1, 5HT1a antag -3 and Jurkat tox 60K 2.
Screening O=C(CSc1nnnn1-c1ccc2c(c1)OCO2)NCc1ccccc1 returned HEK293 NFkB inh 16, 5HT1E antag 15, 5HT1E ag 1, HTR1A agonist -2, 5HT1a antag -8 and Jurkat tox 60K 58*.
For O=c1c2c(nc3nc(SCc4ccccc4)[nH]n13)CCC2 the results were HEK293 NFkB inh 5, 5HT1E antag -1, 5HT1E ag 1, HTR1A agonist -2, 5HT1a antag -19 and Jurkat tox 60K 2.
CCN(CC)c1ccc2c(Cl)c(Br)c(=O)oc2c1 was read as HEK293 NFkB inh 2, 5HT1E antag 91*, 5HT1E ag 1, HTR1A agonist -19, 5HT1a antag 95* and Jurkat tox 60K 3.
Screening COc1ccc(S(=O)(=O)Cc2ccc(C(=O)N3CCN(c4cccc(C)c4)C(C)C3)o2)cc1 (configuration not stated) returned HEK293 NFkB inh 9, 5HT1E antag 19, 5HT1E ag 1, HTR1A agonist 2, 5HT1a antag 15 and Jurkat tox 60K 90*.
For CC(C)Oc1cc(O)c2c(=O)c(-c3ccc(O)cc3)coc2c1 the results were HEK293 NFkB inh -52, 5HT1E antag 4, 5HT1E ag 1, HTR1A agonist -1, 5HT1a antag 11 and Jurkat tox 60K 99*.
COCCN1C(=O)C(CC(=O)Nc2ccc(C(C)=O)cc2)SC1=Nc1ccccc1 (configuration not stated) was read as HEK293 NFkB inh 9, 5HT1E antag 1, 5HT1E ag 0, HTR1A agonist 172*, 5HT1a antag 4 and Jurkat tox 60K -5.
For CCOc1ccccc1C1CC(=O)Nc2cc3c(cc21)OCCO3 (configuration not stated) the results were HEK293 NFkB inh 28, 5HT1E antag 64*, 5HT1E ag -1, HTR1A agonist -4, 5HT1a antag 44* and Jurkat tox 60K 95*.
Screening COc1ccc(N(CC(=O)NCc2cccs2)S(=O)(=O)c2c(C)nn(C)c2C)cc1 returned HEK293 NFkB inh 5, 5HT1E antag 34*, 5HT1E ag 1, HTR1A agonist -2, 5HT1a antag -15 and Jurkat tox 60K 3.
O=C(Nc1ccc(S(=O)(=O)NCc2ccco2)cc1)c1ccc2ccccc2n1 was read as HEK293 NFkB inh 10, 5HT1E antag 4, 5HT1E ag 0, HTR1A agonist -1, 5HT1a antag 49* and Jurkat tox 60K 23.
For CC1Cc2ccccc2N1S(=O)(=O)c1cccs1 (configuration not stated) the results were HEK293 NFkB inh 8, 5HT1E antag -2, 5HT1E ag 0, HTR1A agonist -2, 5HT1a antag -2 and Jurkat tox 60K -6.
For Cn1cc(/C(Cc2ccccc2)=N\O)c2ccccc21 the results were HEK293 NFkB inh 9, 5HT1E antag 0, 5HT1E ag 57*, HTR1A agonist -5, 5HT1a antag 31 and Jurkat tox 60K 59*.
CCOC(=O)c1cnc(SCC(=O)Nc2nc(C)c(C)s2)nc1N was read as HEK293 NFkB inh 4, 5HT1E antag 13, 5HT1E ag 1, HTR1A agonist -1, 5HT1a antag -3 and Jurkat tox 60K 5.
COc1ccccc1NC(=O)CSc1nnnn1-c1ccc2c(c1)OCO2 was read as HEK293 NFkB inh 4, 5HT1E antag -8, 5HT1E ag -1, HTR1A agonist -3, 5HT1a antag 15 and Jurkat tox 60K 1.
For CC(=O)N1CCN(c2ccccc2NC(=O)COc2ccc(Cl)cc2Cl)CC1 the results were HEK293 NFkB inh -2, 5HT1E antag 15, 5HT1E ag 0, HTR1A agonist 2, 5HT1a antag 29 and Jurkat tox 60K 7.
Screening COc1ccccc1-c1nnc2n1N=C(C)CS2 returned HEK293 NFkB inh 19, 5HT1E antag 2, 5HT1E ag 0, HTR1A agonist -1, 5HT1a antag 9 and Jurkat tox 60K -4.
`N#Cc1nc(-c2ccccc2Cl)oc1N1CCOCC1` gave HEK293 NFkB inh 11, 5HT1E antag 11, 5HT1E ag -1, HTR1A agonist 0, 5HT1a antag 10 and Jurkat tox 60K 10.
`CCC(Sc1nc(N)c(NC(=O)c2ccc(OC)c(OC)c2)c(=O)[nH]1)C(=O)OC` (configuration not stated) gave HEK293 NFkB inh 1, 5HT1E antag 0, 5HT1E ag 0, HTR1A agonist -3, 5HT1a antag -3 and Jurkat tox 60K -2.
O=C(NCc1ccc2c(c1)OCO2)c1nnc(Cc2ccc(Cl)cc2)o1 was read as HEK293 NFkB inh 12, 5HT1E antag 7, 5HT1E ag 0, HTR1A agonist -4, 5HT1a antag -20 and Jurkat tox 60K 4.
COc1ccc(OC)c(NS(=O)(=O)c2ccc(N3CCCC3=O)cc2)c1 was read as 5HT1E antag 48*, 5HT1E ag 0 and HTR1A agonist -5.
CCCCCCc1cc2cc(-c3nnc(-c4ccccc4O)o3)c(=O)oc2cc1O was read as 5HT1E antag -19, 5HT1E ag 5 and HTR1A agonist 49*.
`CCc1nc(SCC(=O)N2CCCc3ccccc32)c2c(=O)n(C)c(=O)n(C)c2n1` gave HEK293 NFkB inh 0, 5HT1E antag -2, 5HT1E ag 1, HTR1A agonist -5, 5HT1a antag -4 and Jurkat tox 60K -3.
Cc1[nH]c2ccccc2c1C(O)CN1CCN(c2cccc(C(F)(F)F)c2)CC1 (configuration not stated) was read as HEK293 NFkB inh -2, 5HT1E antag 11, 5HT1E ag 14*, HTR1A agonist 46*, 5HT1a antag 37 and Jurkat tox 60K 13.
`COc1cccc(NC(=O)N2CCN(c3cccc(C)c3C)CC2)c1` gave HEK293 NFkB inh 12, 5HT1E antag -1, 5HT1E ag 30*, HTR1A agonist -2, 5HT1a antag 0 and Jurkat tox 60K 1.
